Where “and” joins values, the source holds several entries; their conditions need not be identical. Equal entries are not always repeated. Where a SMILES comes first, the peptide text is derived from it. The star is where a group is joined. X1 = O=C(ON1C(=O)CCC1=O)c1cccc(-c2c3ccc(=O)cc-3oc3cc(O)ccc23)c1C(=O)*
Legend:
[1] = biological target: T1, E3 ubiquitin-protein ligase XIAP (Homo sapiens, UniProt P98170); test: Compound was tested for inhibitory activity towards XIAP BIR3 protein
[2] = biological target: T1, E3 ubiquitin-protein ligase XIAP; test: Dissociation constant for XIAP BIR3 protein in FP-based binding assay
[3] = biological target: T1, E3 ubiquitin-protein ligase XIAP; test: Dissociation constant for XIAP BIR3 protein using different binding assay
Jurkat [4] = test: Inhibitory concentration of compound against Jurkat-Vec cells; format: functional, cell-based; details: Homo sapiens
Procedure, shortened: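 Stably vector-transfected Jurkat T cells kept in RPMI 1640 with 10% fetal calf serum and 1 µg/mL puromycin; growth read by WST-1 as for prostate lines: 5000 cells/well, triplicate concentrations, 4–5 days, absorbance 450/650 nm versus vehicle control, IC50 from sigmoid fit.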

Jurkat [5] = test: Induction of apoptosis by etoposide in Jurkat vec cells at a dose of 2.5 uM for 72 h; format: functional, Homo sapiens
Procedure, shortened: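 Stably vector-transfected Jurkat cells exposed to etoposide 2.5 µM for 72 h in the cell growth assay; reported as % of cells killed.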

LNCaP [6] = test: Inhibitory concentration of compound against growth of LNCaP cells in vitro; format: functional, cell-based; details: Homo sapiens
Procedure, shortened: (§1)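 WST-1 growth assay: 5000 cells/well in medium with 10% FBS, serial compound concentrations in triplicate for 4–5 days (five days per legend); WST-1 added 1–3 h at 37 °C, absorbance 450 nm corrected at 650 nm. Growth as % of vehicle-control absorbance; IC50 by sigmoid curve fit; experiment repeated three times.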

LNCaP [7] = test: Compound was tested for inhibition of LnCap prostate cancer cells; format: functional, cell-based; details: Homo sapiens; procedure, shortened: as §1
PC-3 [8] = test: Inhibitory concentration of compound against growth of PC-3 cells in vitro; format: functional, cell-based; details: Homo sapiens; procedure, shortened: as §1
PC-3 [9] = test: Activation of caspase-9 by embelin in PC-3 prostate cancer cells at a concentration of 20 uM; format: functional, Homo sapiens
Procedure, shortened: (§2)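 PC-3 cells seeded 1 × 10^6 per well, exposed to compound or DMSO vehicle for 42 h; parallel control had pan-caspase inhibitor Z-VAD-FMK added 5 min before compound. Cells in complete medium labeled with Red-LEHD-FMK 0.5 h at 37 °C, 5% CO2, washed; active caspase-9 scored by flow cytometry in PI channel as % positive cells.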

PC-3 [10] = test: Percent of PC-3 cells underwent apoptosis after incubation with 25 uM of compound for 48 hr; format: functional, Homo sapiens
Procedure, shortened: (§3)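 PC-3 cells, 1 × 10^6 per well, treated in triplicate with compound for 48 h, trypsinized, PBS-washed, stained with Annexin V-FITC plus propidium iodide; flow cytometry, reported as % Annexin V-FITC-positive apoptotic cells; three separate experiments.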

PC-3 [11] = test: Percent of PC-3 cells underwent apoptosis after incubation with 50 uM of compound for 48 hr; format: functional, Homo sapiens; procedure, shortened: as §3
PC-3 [12] = test: Activation of caspase-9 by embelin in PC-3 prostate cancer cells at a concentration of 40 uM; format: functional, Homo sapiens; procedure, shortened: as §2
PC-3 [13] = test: Induction of apoptosis by embelin in PC-3 prostate cancer cells at a concentration of 25 uM for 48 h; format: functional, Homo sapiens; procedure, shortened: as §3
PC-3 [14] = test: Induction of apoptosis by embelin in PC-3 prostate cancer cells at a concentration of 50 uM for 48 h; format: functional, Homo sapiens; procedure, shortened: as §3
PC-3 [15] = test: Compound was tested for inhibition of PC-3 prostate cancer cells; format: functional, cell-based; details: Homo sapiens; procedure, shortened: as §1
PC-3 [16] = test: Percent of PC-3 cells stained for activated caspase-9 after incubation with 20 uM of compound for 42h; format: functional, Homo sapiens; procedure, shortened: as §2
PC-3 [17] = test: Percent of PC-3 cells stained for activated caspase-9 after incubation with 40 uM of compound for 42h; format: functional, Homo sapiens; procedure, shortened: as §2
PrEC [18] = test: Selectivity in normal human prostate epithelial cells (PrEC); format: functional, cell-based; procedure, shortened: as §1
PrEC [19] = test: Inhibitory concentration of compound against growth of PrEC cells in vitro; format: functional, cell-based; details: Homo sapiens; procedure, shortened: as §1
WI-38 5000 = test: Selectivity in normal human fibroblast cell line, WI-38 cells; format: functional, cell-based; procedure, shortened: as §1
WI-38 = test: Inhibitory concentration of compound against growth of WI-38 cells in vitro; format: functional, cell-based; details: Homo sapiens; procedure, shortened: as §1
Jurkat [20] = test: Percent of Jurkat-Vec cells killed after 72 hr of 2.5 uM of compound administration; format: cell-based; details: human
Procedure, shortened: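 Jurkat T cells stably carrying empty vector, kept in RPMI 1640 with 10% fetal calf serum and 1 µg/mL puromycin at 37 °C, 5% CO2. Cell growth assay at 5000 cells/well in 10% FBS medium, drug added in triplicate for 72 h. WST-1 then added for 1-3 h at 37 °C. Absorbance read at 450 nm, corrected at 650 nm, and compared with vehicle-control wells.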

Jurkat [21] = test: Percent of Jurkat-XIAP cells killed after 72 hr of 10 uM of compound administration; details: human
Jurkat [22] = test: Percent of Jurkat-XIAP cells killed after 72 hr of 2.5 uM of compound administration; details: human

T1 sequence (P98170 whole entry): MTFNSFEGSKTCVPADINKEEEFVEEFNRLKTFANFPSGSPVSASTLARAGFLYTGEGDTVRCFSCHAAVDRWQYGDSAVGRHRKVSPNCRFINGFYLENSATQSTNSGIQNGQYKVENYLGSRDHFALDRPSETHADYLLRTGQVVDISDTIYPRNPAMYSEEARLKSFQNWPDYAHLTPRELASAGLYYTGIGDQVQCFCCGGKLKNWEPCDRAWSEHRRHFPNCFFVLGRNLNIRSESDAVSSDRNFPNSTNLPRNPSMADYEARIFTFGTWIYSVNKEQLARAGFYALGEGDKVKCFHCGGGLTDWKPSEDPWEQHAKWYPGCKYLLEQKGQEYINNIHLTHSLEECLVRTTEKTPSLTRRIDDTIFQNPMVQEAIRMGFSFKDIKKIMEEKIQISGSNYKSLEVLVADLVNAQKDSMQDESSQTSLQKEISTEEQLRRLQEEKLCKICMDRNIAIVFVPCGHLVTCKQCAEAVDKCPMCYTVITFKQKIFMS

C[C@H](N)C(=O)N[C@@H](CCCNC(=N)N)C(=O)N1CCC[C@H]1C(=O)N[C@@H](Cc1ccccc1)C(=O)N[C@@H](C)C(=O)N[C@@H](CCC(N)=O)C(=O)N[C@@H](CCCCNC(=O)c1c(C(=O)ON2C(=O)CCC2=O)cccc1-c1c2ccc(=O)cc-2oc2cc(O)ccc12)C(=O)O (H-ARPFAQK(X1)-OH)
IC50 [1]: 0.57 µM

C[C@H](N)C(=O)N[C@@H](CCCNC(=N)N)C(=O)N1CCC[C@H]1C(=O)N[C@@H](Cc1ccccc1)C(=O)N[C@@H](C)C(=O)N[C@@H](CCC(N)=O)C(=O)N[C@@H](CCCCN)C(=O)O (H-ARPFAQK-OH)
Kd [2]: 0.038 µM | Kd [3]: 0.02 µM

CCCCCCCCCCCC1=C(O)C(=O)C=C(O)C1=O [EMBELIN]
IC50 [1]: 4.1 µM | IC50 (Jurkat [4]): 20 µM | Induction (Jurkat [5]): 94.3% and 59% | IC50 (LNCaP [6]): 5.7 µM | IC50 (LNCaP [7]): 5.7 µM | IC50 (PC-3 [8]): 3.7 µM | Induction (PC-3 [9]): 33% | Apoptosis (PC-3 [10]): 30% | Apoptosis (PC-3 [11]): 75% | Induction (PC-3 [12]): 62.1% | Induction (PC-3 [13]): 30% | Induction (PC-3 [14]): 75% | IC50 (PC-3 [15]): 3.7 µM | Staining (PC-3 [16]): 33% | Staining (PC-3 [17]): 62.1% | IC50 (PrEC [18]): 20.1 µM | IC50 (PrEC [19]): 20.1 µM | IC50 (WI-38 5000): 19.3 µM | IC50 (WI-38): 19.3 µM

COc1cc([C@@H]2c3cc4c(cc3[C@@H](O[C@@H]3O[C@@H]5CO[C@@H](C)O[C@H]5[C@H](O)[C@H]3O)[C@H]3COC(=O)[C@H]23)OCO4)cc(OC)c1O [ETOPOSIDE]
Death (Jurkat [20]): 94.3% | Death (Jurkat [21]): 85% | Death (Jurkat [22]): 59%

Source: ChEMBL document CHEMBL1148304, “Discovery of embelin as a cell-permeable, small-molecular weight inhibitor of XIAP through structure-based computational screening of a traditional herbal medicine three-dimensional structure database” (J Med Chem, 2004)
